Experimental data as given in publication PMC5377441 (International Journal for Parasitology: Drugs and Drug …, 2017).
Read-outs that look alike come from different tables or passages of the source.

How the values were obtained:
[1] = test system: adult T. muris; details: serial dilution, 72 h; ref Keiser et al., 2013; cited from earlier work
[2] = test system: T. muris; details: oral 10 mg/kg; ref Keiser et al., 2013; cited from earlier work
[3] = oral 100 mg/kg, rats; ref Cowan et al., 2016; cited from earlier work
[4] = test system: T. muris; experiment: Drug uptake by T. muris in vivo; parameters: species or system Trichuris muris in C57BL/10 mice
[5] = test system: T. muris; experiment: In vitro drug uptake and elimination by T. muris; format: in vitro ADME, Trichuris muris
[6] = format: in vivo, C57BL/10 mice
[7] = test system: adult H. polygyrus; experiment: In vitro drug activity against adult H. polygyrus, phenotypic readout; format: cell-based, Heligmosomoides polygyrus; details: 200 μM, 72 h
Method in brief: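 Adult H. polygyrus were dissected from NMRI mice from ten days post-infection onward. Four worms per drug were incubated in 2 ml at 200 μM for 72 h, with DMSO-matched worms as controls. Motility, transparency and morphology were scored from 3 (normal) to 0 (highly impaired or dead). Runs were done in duplicate and repeated once.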

[8] = test system: H. polygyrus; experiment: In vitro drug uptake and elimination by H. polygyrus; format: in vitro ADME, Heligmosomoides polygyrus; details: 24 h

## CN1CCCN=C1/C=C/c1cccc(O)c1 [Oxantel pamoate, oxantel pamoate]
[1]
  EC50: 4 µM

## CN1CCCN=C1/C=C/c1cccc(O)c1.O=C(O)c1cc2ccccc2c(Cc2c(O)c(C(=O)O)cc3ccccc23)c1O [Oxantel pamoate, oxantel pamoate]
[2]
  Worm burden reduction: 93% [10 mg/kg] ^c
[3]
  oxantel pamoate in plasma: could not quantify
[4]; in vivo
  drug quantity in worms, maximum: ≤ 34 nmol per ten T. muris
[4]; intraperitoneal 50 mg/kg, 2 h
  oxantel pamoate in worms: no compound could be quantified
[4]; oral 100 mg/kg, 5 h
  oxantel pamoate in worms: 34 nmol/10 worms
[4]; oral 100 mg/kg, 8 h
  oxantel pamoate in worms: 22 nmol/10 worms
[5]; exposure at 25 μM
  time after which uptake ceased: 8 h
[5]; incubation at 5 μM, 24 h
  OxP in worms: 13 ± 9 nmol/10 worms
[5]; incubation at 10 μM, 24 h
  OxP in worms: 27 ± 9 nmol/10 worms
[5]; incubation at 25 μM, 24 h
  OxP in worms: 65 ± 5 nmol/10 worms
[5]; incubation at 50 μM, 24 h
  OxP in worms: 155 ± 41 nmol/10 worms
[5]; incubation at 75 μM, 24 h
  OxP in worms: 169 ± 24 nmol/10 worms
[5]; incubation at 100 μM, 24 h
  OxP in worms: 197 ± 46 nmol/10 worms
[6]; intraperitoneal 50 mg/kg, 2 h
  oxantel pamoate in the large intestine: 7 µmol/g
  oxantel pamoate in the mucosal tissue of the large intestine: 17 µmol/g
  oxantel pamoate in the mucosal tissue of the small intestine: 2 µmol/g
  oxantel pamoate in the small intestine: 7 µmol/g
  oxantel pamoate in the stomach: 5 µmol/g
[6]; intraperitoneal 50 mg/kg, 2 h, below the LLOQ
  oxantel pamoate plasma level: 0.21 µM
[6]; oral 100 mg/kg, 2-8 h (all times)
  plasma concentration of the administered drug: < 700 nM
[6]; oral 100 mg/kg, 5 and 8 h
  administered drug in the small intestinal mucosa: 2 µmol/g
[6]; oral 100 mg/kg, 2 h
  administered drug in the large intestine: 6 µmol/g
  administered drug in the mucosa of the small intestine: 31 µmol/g
  administered drug in the small intestine: 1951 µmol/g
  administered drug in the stomach: 5278 µmol/g
[6]; oral 100 mg/kg, 5 h
  administered drug in the large intestine: 359 µmol/g
  administered drug in the small intestine: 54 µmol/g
  administered drug in the stomach: 302 µmol/g
[6]; oral 100 mg/kg, 8 h
  administered drug in the large intestine: 110 µmol/g
  administered drug in the small intestine: 61 µmol/g
  administered drug in the stomach: 364 µmol/g

## CCCS(=O)(=O)c1ccc2nc(NC(=O)OC)[nH]c2c1 [Albendazole sulfone, albendazole sulfone]
[7]
  Drug effect (reduction of parasite viability): 40% [200 μM]
[7]; listed as albendazole sulfone
  Drug effect (reduction of parasite viability): 40%
[5]; incubation 5-100 μM, 24 h
  albendazole in the parasite and the culture medium: neither detected
  albendazole sulfoxide in the parasite and the culture medium: neither detected
[5]; incubation at 5 μM, 24 h
  ABZSO2 in worms: 122 ± 45 nmol/10 worms
[5]; incubation at 10 μM, 24 h
  ABZSO2 in worms: 185 ± 55 nmol/10 worms
[5]; incubation at 25 μM, 24 h
  ABZSO2 in worms: 421 ± 171 nmol/10 worms
[5]; incubation at 50 μM, 24 h
  ABZSO2 in worms: 780 ± 258 nmol/10 worms
[5]; incubation at 75 μM, 24 h
  ABZSO2 in worms: 1127 ± 451 nmol/10 worms
[5]; incubation at 100 μM, 24 h
  ABZSO2 in worms: 1348 ± 447 nmol/10 worms
[8]; incubation 5 to 100 μM, range or mean over the concentrations
  albendazole sulfoxide detected in worms: 15 nmol/10 worms
[8]; incubation 5 to 100 μM, range, mean or maximum over the concentrations
  albendazole sulfone detected in worms: 33 nmol/10 worms
[8]; incubation at 5 μM
  ABZSO2 in worms: 33 ± 10 nmol/10 worms
  ABZSO in medium: 0.2 ± 0.1 µM
  ABZSO in worms: 19 ± 10 nmol/10 worms
[8]; incubation at 10 μM
  ABZSO2 in worms: 51 ± 23 nmol/10 worms
  ABZSO in medium: 0.2 ± 0.1 µM
  ABZSO in worms: 19 ± 3 nmol/10 worms
[8]; incubation at 25 μM
  ABZSO2 in worms: 23 ± 8 nmol/10 worms
  ABZSO in medium: 0.4 ± 0.0 µM
  ABZSO in worms: 13 ± 11 nmol/10 worms
[8]; incubation at 50 μM
  ABZSO2 in worms: 30 ± 20 nmol/10 worms
  ABZSO in medium: 0.3 ± 0.0 µM
  ABZSO in worms: 9 ± 5 nmol/10 worms
[8]; incubation at 75 μM
  ABZSO2 in worms: 31 ± 8 nmol/10 worms
  ABZSO in medium: 0.3 ± 0.0 µM
  ABZSO in worms: 16 ± 11 nmol/10 worms
[8]; incubation at 100 μM
  ABZSO2 in worms: 33 ± 21 nmol/10 worms
  ABZSO in medium: 0.2 ± 0.0 µM
  ABZSO in worms: 16 ± 8 nmol/10 worms
